According to ChEMBL document CHEMBL1121603, “Structure-activity relationships of antibacterial 6,7- and 7,8-disubstituted 1-alkyl-1,4-dihydro-4-oxoquinoline-3-carboxylic acids” (1980):
Values after ≈ are worked out from the molar mass of the structure shown.

How the values were obtained:
Type in all cases: functional
[1] = tested on: Staphylococcus aureus; assay: In vitro antibacterial activity against Gram-positive, Staphylococcus aureus 209 P
Method in brief: (§1)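 MIC in µg/mL, determined by a standard twofold serial dilution method on agar media.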

[2] = tested on: Escherichia coli; assay: In vitro for antibacterial activity against Gram-negative Escherichia coli […] JC-2.; method in brief: as §1
[3] = tested on: Pseudomonas aeruginosa; assay: In vitro antibacterial activity against Gram-negative Pseudomonas aeruginosa V-1.; method in brief: as §1

SMILES | MIC [1] [µg/mL] | MIC [2] [µg/mL] | MIC [3] [µg/mL]
C=Cn1cc(C(=O)O)c(=O)c2cc(F)c(N3CCNCC3)cc21 | 3.13 (≈ 9.86 µM) | 0.1 (≈ 0.315 µM) | 0.39 (≈ 1.23 µM)
CCOC(=O)c1cn(CC)c2cc(N3CCNCC3)c(F)cc2c1=O | 50 (≈ 144 µM) | 12.5 (≈ 36 µM) | 50 (≈ 144 µM)
CCn1cc(C(=O)O)c(=O)c2cc(C)c(N3CCNCC3)cc21.Cl | 3.13 | 0.39 | 6.25
CCn1cc(C(=O)O)c(=O)c2cc([N+](=O)[O-])c(N3CCNCC3)cc21 | 25 (≈ 72.2 µM) | 0.78 (≈ 2.25 µM) | 12.5 (≈ 36.1 µM)
CCn1cc(C(=O)O)c(=O)c2cc(F)c(C)cc21 [NALDIXIC ACID] | 6.25 (≈ 25.1 µM) | 0.39 (≈ 1.56 µM) | 50 (≈ 201 µM)
CCn1cc(C(=O)O)c(=O)c2cc3c(cc21)OCO3 [OXOLINIC ACID] | 3.13 (≈ 12 µM) | 0.1 (≈ 0.383 µM) | 25 (≈ 95.7 µM)
CCn1cc(C(=O)O)c(=O)c2ccc(N3CCNCC3)cc21 | 12.5 (≈ 41.5 µM) | 0.78 (≈ 2.59 µM) | 3.13 (≈ 10.4 µM)
CCn1cc(C(=O)O)c(=O)c2cc(C#N)c(N3CCNCC3)cc21 | 12.5 (≈ 38.3 µM) | 0.39 (≈ 1.2 µM) | 6.25 (≈ 19.2 µM)
CCn1cc(C(=O)O)c(=O)c2cc(Cl)c(N3CCNCC3)cc21.Cl | 1.56 | 0.2 | 3.13
CCn1cc(C(=O)O)c(=O)c2cc(F)c(N3CCNCC3)cc21 [NORFLOXACIN] | 0.39 (≈ 1.22 µM) | 0.05 (≈ 0.157 µM) | 0.39 (≈ 1.22 µM)
C=CCn1cc(C(=O)O)c(=O)c2cc(F)c(N3CCNCC3)cc21.Cl | 3.13 | 0.2 | 1.56
CCCn1cc(C(=O)O)c(=O)c2cc(F)c(N3CCNCC3)cc21.Cl | 1.56 | 0.2 | 3.13
CCn1cc(C(=O)O)c(=O)c2cc(F)c(N3CCN(Cc4ccccc4)CC3)cc21 | 0.39 (≈ 0.952 µM) | 0.78 (≈ 1.9 µM) | 50 (≈ 122 µM)
CCn1cc(C(=O)O)c(=O)c2cc(F)c(N3CCN(Cc4ccc(N)cc4)CC3)cc21 |  |  | 12.5 (≈ 29.4 µM)
O=C(O)c1cn(Cc2ccccc2)c2cc(N3CCNCC3)c(F)cc2c1=O | 1.56 (≈ 4.09 µM) | 0.78 (≈ 2.05 µM) | 1.56 (≈ 4.09 µM)
CCn1cc(C(=O)O)c(=O)c2cc(F)c(NCCNC(C)=O)cc21 [7-ACETYLAMINOETHYL-AMINO-FLUOROQUINONE] | > 100 | 25 (≈ 74.6 µM) | > 100
CCn1cc(C(=O)O)c(=O)c2cc(F)c(N)cc21 [7-AMINO-FLUOROQUINONE] | > 100 | 3.13 (≈ 12.5 µM) | > 100

SMILES | MIC [1] [µg/mL] | MIC [2] [µg/mL] | MIC [3] [µg/mL]
CCn1cc(C(=O)O)c(=O)c2ccc(C)nc21 [NALIDIXIC ACID] | > 100 | 3.13 (≈ 13.5 µM) | 100 (≈ 431 µM)
CCn1cc(C(=O)O)c(=O)c2ccc(N3CCNCC3)c(F)c21.Cl | 12.5 | 0.78 | 1.56
CCn1cc(C(=O)O)c(=O)c2cc(F)c(N(C)C)cc21 | 0.78 (≈ 2.8 µM) | 0.39 (≈ 1.4 µM) | 50 (≈ 180 µM)
Cl.O=C(O)c1cn(CCF)c2cc(N3CCNCC3)c(F)cc2c1=O | 1.56 | 0.1 | 0.78
CCn1cc(C(=O)O)c(=O)c2cc(F)c(NCCN)cc21 | > 100 | 6.25 (≈ 21.3 µM) | 50 (≈ 170 µM)
Cl.Cn1cc(C(=O)O)c(=O)c2cc(F)c(N3CCNCC3)cc21 | 6.25 | 0.39 | 1.56
C=Cn1cc(C(=O)O)c(=O)c2cc(F)c(N3CCN(C)CC3)cc21 | 1.56 (≈ 4.71 µM) | 0.1 (≈ 0.302 µM) | 3.13 (≈ 9.45 µM)
CCn1cc(C(=O)OC)c(=O)c2cc(F)c(N3CCNCC3)cc21 | 100 (≈ 300 µM) | 12.5 (≈ 37.5 µM) | 50 (≈ 150 µM)
CCn1ccc(=O)c2cc(F)c(N3CCNCC3)cc21 | > 100 | > 100 | > 100
CCn1cc(C(=O)O)c(=O)c2cc(Br)c(N3CCNCC3)cc21.Cl | 3.13 | 0.39 | 12.5
CCn1cc(C(=O)O)c(=O)c2cc(C(C)=O)c(N3CCNCC3)cc21 | 100 (≈ 291 µM) | 100 (≈ 291 µM) | > 100
CCn1cc(C(=O)O)c(=O)c2cnc(N3CCNCC3)nc21 [PIPEMIDIC ACID] | 25 (≈ 82.4 µM) | 1.56 (≈ 5.14 µM) | 12.5 (≈ 41.2 µM)
CCn1cc(C(=O)O)c(=O)c2cc(F)c(N3CCN(Cc4ccc([N+](=O)[O-])cc4)CC3)cc21 | 1.56 (≈ 3.43 µM) | 6.25 (≈ 13.8 µM) | > 100
Cl.O=C(O)c1cn(CCO)c2cc(N3CCNCC3)c(F)cc2c1=O | 1.56 | 0.39 | 3.13
CCn1cc(C(=O)O)c(=O)c2cc(F)c(N3CCN(C(=O)c4ccccc4)CC3)cc21 | 1.56 (≈ 3.68 µM) | 3.13 (≈ 7.39 µM) | 25 (≈ 59 µM)
CCn1cc(C(=O)O)c(=O)c2ccc(N3CCNCC3)c(Cl)c21.Cl | 3.13 | 0.39 | 6.25

Now from value to compound:

MIC [1] [µg/mL] | MIC [2] [µg/mL] | MIC [3] [µg/mL] | SMILES
25 (≈ 72 µM) | 0.78 (≈ 2.24 µM) | 12.5 (≈ 36 µM) | CCn1cc(C(=O)O)c(=O)c2cc(SC)c(N3CCNCC3)cc21
0.39 (≈ 1.17 µM) | 0.1 (≈ 0.3 µM) |  | CCn1cc(C(=O)O)c(=O)c2cc(F)c(N3CCN(C)CC3)cc21 [PEFLOXACIN]
0.2 (≈ 0.657 µM) | 0.39 (≈ 1.28 µM) | 12.5 (≈ 41.1 µM) | CCn1cc(C(=O)O)c(=O)c2cc(F)c(N3CCCC3)cc21
0.78 (≈ 2.16 µM) | 1.56 (≈ 4.32 µM) | 25 (≈ 69.2 µM) | CCn1cc(C(=O)O)c(=O)c2cc(F)c(N3CCN(C(C)=O)CC3)cc21 [4-N-ACETYL-1-PIPERAZINYL-NORFLOXACIN]
0.39 (≈ 1.17 µM) | 0.2 (≈ 0.598 µM) | 12.5 (≈ 37.4 µM) | CCn1cc(C(=O)O)c(=O)c2cc(F)c(N3CCC(O)CC3)cc21
0.39 (≈ 1.09 µM) | 0.39 (≈ 1.09 µM) | 6.25 (≈ 17.4 µM) | C=CCN1CCN(c2cc3c(cc2F)c(=O)c(C(=O)O)cn3CC)CC1
0.78 (≈ 2.44 µM) | 0.2 (≈ 0.624 µM) | 12.5 (≈ 39 µM) | CCn1cc(C(=O)O)c(=O)c2cc(F)c(N3CCOCC3)cc21
0.78 (≈ 2.45 µM) | 1.56 (≈ 4.9 µM) | 50 (≈ 157 µM) | CCn1cc(C(=O)O)c(=O)c2cc(F)c(N3CCCCC3)cc21
0.78 (≈ 2.15 µM) | 0.1 (≈ 0.275 µM) | 6.25 (≈ 17.2 µM) | CCn1cc(C(=O)O)c(=O)c2cc(F)c(N3CCN(CCO)CC3)cc21
1.56 (≈ 4.46 µM) | 0.78 (≈ 2.23 µM) | 25 (≈ 71.5 µM) | CCn1cc(C(=O)O)c(=O)c2cc(Cl)c(N3CCN(C)CC3)cc21
12.5 (≈ 46.4 µM) | 1.56 (≈ 5.79 µM) | 100 (≈ 371 µM) | CCn1cc(C(=O)O)c(=O)c2cc(F)c(Cl)cc21
1.56 (≈ 4.49 µM) | 0.39 (≈ 1.12 µM) | 6.25 (≈ 18 µM) | CCn1cc(C(=O)O)c(=O)c2cc(F)c(N3CCN(C=O)CC3)cc21 [4-N-FORMYL-1-PIPERAZINYL-NORFLOXACIN]
1.56 (≈ 3.96 µM) | 0.39 (≈ 0.989 µM) | 100 (≈ 254 µM) | CCn1cc(C(=O)O)c(=O)c2cc(Br)c(N3CCN(C)CC3)cc21
1.56 (≈ 4.32 µM) | 1.56 (≈ 4.32 µM) | 100 (≈ 277 µM) | CCn1cc(C(=O)O)c(=O)c2cc(F)c(N3CCC(C(N)=O)CC3)cc21
0.39 (≈ 1.08 µM) | 0.1 (≈ 0.277 µM) | 3.13 (≈ 8.66 µM) | CCn1cc(C(=O)O)c(=O)c2cc(F)c(N3CCC(N(C)C)CC3)cc21
 | 0.1 (≈ 0.288 µM) | 3.13 (≈ 9.01 µM) | CCN1CCN(c2cc3c(cc2F)c(=O)c(C(=O)O)cn3CC)CC1
0.39 (≈ 1.11 µM) | 0.1 (≈ 0.285 µM) | 3.13 (≈ 8.91 µM) | CN1CCN(c2cc3c(cc2F)c(=O)c(C(=O)O)cn3CCF)CC1
3.13 (≈ 9.39 µM) | 0.39 (≈ 1.17 µM) | 12.5 (≈ 37.5 µM) | CCn1cc(C(=O)O)c(=O)c2cc(F)c(N3CCNC(=O)C3)cc21 [3-OXO-1-PIPERAZINYL-NORFLOXACIN]
